Reference: ChEMBL document CHEMBL4145662, “Novel Nonsteroidal Progesterone Receptor (PR) Antagonists with a Phenanthridinone Skeleton” (ACS Med Chem Lett, 2018)
Active and inactive are the calls of the source. The rule behind the calls is not given here.

What was measured:
Format in all cases: cell-based
Progesterone receptor [1] = target: T1, Progesterone receptor (Homo sapiens, UniProt P06401); assay: Agonist activity at PR in human T47D cells at 10 uM
T1 sequence (P06401 whole entry): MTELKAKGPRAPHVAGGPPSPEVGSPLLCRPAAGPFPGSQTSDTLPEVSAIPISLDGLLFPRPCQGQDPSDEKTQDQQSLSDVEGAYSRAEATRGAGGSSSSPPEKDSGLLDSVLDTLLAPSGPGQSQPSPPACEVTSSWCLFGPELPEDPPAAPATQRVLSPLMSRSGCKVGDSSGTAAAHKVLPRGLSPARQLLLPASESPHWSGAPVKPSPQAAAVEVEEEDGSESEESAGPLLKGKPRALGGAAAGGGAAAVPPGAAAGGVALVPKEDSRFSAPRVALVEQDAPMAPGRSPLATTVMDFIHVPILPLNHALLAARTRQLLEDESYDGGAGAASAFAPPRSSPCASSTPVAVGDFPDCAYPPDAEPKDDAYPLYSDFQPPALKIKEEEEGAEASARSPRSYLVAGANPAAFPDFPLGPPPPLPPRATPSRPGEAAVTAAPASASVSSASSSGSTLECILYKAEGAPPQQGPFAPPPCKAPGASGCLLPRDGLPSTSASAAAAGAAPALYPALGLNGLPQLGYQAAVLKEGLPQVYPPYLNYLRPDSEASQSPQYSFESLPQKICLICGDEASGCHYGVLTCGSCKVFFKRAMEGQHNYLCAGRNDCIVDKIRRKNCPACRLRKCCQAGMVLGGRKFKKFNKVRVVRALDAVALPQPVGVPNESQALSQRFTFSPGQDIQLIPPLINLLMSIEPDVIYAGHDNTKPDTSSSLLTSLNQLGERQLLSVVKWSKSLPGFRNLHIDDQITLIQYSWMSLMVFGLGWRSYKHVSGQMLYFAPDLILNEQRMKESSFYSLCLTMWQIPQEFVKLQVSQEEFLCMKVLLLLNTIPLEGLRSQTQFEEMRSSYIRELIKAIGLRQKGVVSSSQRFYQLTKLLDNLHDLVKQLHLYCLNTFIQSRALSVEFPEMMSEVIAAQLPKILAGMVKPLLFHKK

Homo sapiens [2] = organism: Homo sapiens; assay: Selectivity ratio of IC50 for human RORbeta1 expressed in HEK293 cells to IC50 for PR in human T47D cells assessed as inhibition of progesterone-induced alkaline phosphatase activity
Glucocorticoid receptor = target: T2, Glucocorticoid receptor (Homo sapiens, UniProt P04150); assay: Antagonist activity at human CMX-GRalpha expressed in HEK293 cells assessed as reduction in dexamethasone-induced transactivation activity after 24 hrs by luciferase reporter gene assay
T2 sequence (P04150 whole entry): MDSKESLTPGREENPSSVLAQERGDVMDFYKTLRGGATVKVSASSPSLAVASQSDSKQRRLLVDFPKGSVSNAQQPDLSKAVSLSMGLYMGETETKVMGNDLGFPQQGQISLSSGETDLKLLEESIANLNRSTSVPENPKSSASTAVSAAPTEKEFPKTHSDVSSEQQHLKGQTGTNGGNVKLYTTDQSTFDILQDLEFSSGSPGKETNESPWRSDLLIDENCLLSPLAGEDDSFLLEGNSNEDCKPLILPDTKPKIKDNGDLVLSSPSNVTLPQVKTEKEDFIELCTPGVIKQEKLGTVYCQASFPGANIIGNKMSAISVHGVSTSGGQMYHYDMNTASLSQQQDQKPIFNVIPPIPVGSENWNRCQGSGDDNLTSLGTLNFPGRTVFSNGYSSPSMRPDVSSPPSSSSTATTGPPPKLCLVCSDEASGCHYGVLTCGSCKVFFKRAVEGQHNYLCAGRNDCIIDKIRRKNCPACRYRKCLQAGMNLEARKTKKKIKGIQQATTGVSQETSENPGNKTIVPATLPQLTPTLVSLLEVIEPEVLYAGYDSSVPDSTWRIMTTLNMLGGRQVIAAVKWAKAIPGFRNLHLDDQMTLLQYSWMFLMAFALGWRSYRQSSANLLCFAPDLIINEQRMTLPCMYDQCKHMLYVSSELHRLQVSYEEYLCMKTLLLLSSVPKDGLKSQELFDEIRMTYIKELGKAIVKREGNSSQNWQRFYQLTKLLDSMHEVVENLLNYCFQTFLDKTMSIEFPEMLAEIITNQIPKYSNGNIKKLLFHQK
Procedure, shortened: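 GRα antagonism measured by reporter gene assay with dexamethasone (1 nM) as agonist.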

Homo sapiens [3] = organism: Homo sapiens; assay: Selectivity ratio of IC50 for human RORalpha1 expressed in HEK293 cells to IC50 for PR in human T47D cells assessed as inhibition of progesterone-induced alkaline phosphatase activity
[4] = target: T3, Nuclear receptor ROR-alpha (Homo sapiens) (UniProt P35398); assay: Antagonist activity at human RORalpha1 expressed in HEK293 cells at 20 uM after 24 hrs by luciferase reporter gene assay
T3 sequence (whole entry): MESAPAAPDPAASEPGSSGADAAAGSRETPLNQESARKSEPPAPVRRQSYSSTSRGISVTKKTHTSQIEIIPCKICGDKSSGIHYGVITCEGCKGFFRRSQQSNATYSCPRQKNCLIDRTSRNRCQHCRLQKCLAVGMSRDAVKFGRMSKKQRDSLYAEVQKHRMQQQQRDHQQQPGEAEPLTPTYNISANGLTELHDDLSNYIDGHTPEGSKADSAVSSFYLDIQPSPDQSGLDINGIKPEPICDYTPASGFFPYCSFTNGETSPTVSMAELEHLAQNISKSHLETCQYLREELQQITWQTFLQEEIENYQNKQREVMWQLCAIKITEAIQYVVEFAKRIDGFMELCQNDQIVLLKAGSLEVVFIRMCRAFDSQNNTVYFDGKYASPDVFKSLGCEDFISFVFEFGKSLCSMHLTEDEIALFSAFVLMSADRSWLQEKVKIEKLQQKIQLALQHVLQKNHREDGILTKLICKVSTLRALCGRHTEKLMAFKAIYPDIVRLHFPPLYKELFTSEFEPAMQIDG
Procedure, shortened: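 Inverse agonism at RORα, RORβ or RORγ measured by reporter gene assay.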

Homo sapiens [5] = organism: Homo sapiens; assay: Selectivity ratio of IC50 for human GAL4N-fused LXRalpha LBD expressed in HEK293 cells to IC50 for PR in human T47D cells assessed as inhibition of progesterone-induced alkaline phosphatase activity
Homo sapiens [6] = organism: Homo sapiens; assay: Selectivity ratio of IC50 for human CMX-AR expressed in HEK293 cells to IC50 for PR in human T47D cells assessed as inhibition of progesterone-induced alkaline phosphatase activity
[7] = target: T4, Progesterone receptor (Homo sapiens) (UniProt P06401); assay: Antagonist activity at PR in human T47D cells assessed as inhibition of progesterone-induced beta1-Na/K-ATPase expression at 0.1 to 10 uM measured after 24 hrs by Western blot analysis
T4 sequence (whole entry): T1 sequence (P06401 whole entry)
Procedure, shortened: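 Validation in T47D cells by Western blotting of the β1 subunit of Na/K-ATPase, a PR-regulated protein.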

Homo sapiens [8] = organism: Homo sapiens; assay: Selectivity ratio of IC50 for human CMX-GRalpha expressed in HEK293 cells to IC50 for PR in human T47D cells assessed as inhibition of progesterone-induced alkaline phosphatase activity
Progesterone receptor [9] = target: T1, Progesterone receptor; assay: Antagonist activity at PR in human T47D cells assessed as inhibition of progesterone-induced alkaline phosphatase activity measured after 24 hrs

Row | Activity (Progesterone receptor [1]) | IC50 (Glucocorticoid receptor) | Activity [4] | inhibition [7] | IC50 (Progesterone receptor [9]) | Structure (SMILES) | Ratio IC50 (Homo sapiens [2]) | Ratio IC50 (Homo sapiens [3]) | Ratio IC50 (Homo sapiens [5]) | Ratio IC50 (Homo sapiens [6]) | Ratio IC50 (Homo sapiens [8])
1 | Not Active | > 20000 nM | inactive | Active | 27 nM | Cc1cc(C(O)(C(F)(F)F)C(F)(F)F)cc2c3ccc(F)cc3c(=O)n(C)c12 | > 300 | > 300 | > 300 | > 10 | > 300
2 | Not Active | > 20000 nM | inactive | Active | 46 nM | Cc1cc(C(O)(C(F)(F)F)C(F)(F)F)cc2c1[nH]c(=O)c1cc(F)ccc12 | > 300 | > 300 | > 300 | > 30 | > 300
3 | Not Active | > 20000 nM | inactive | Active | 150 nM | Cc1cc(C(O)(C(F)(F)F)C(F)(F)F)cc2c1[nH]c(=O)c1ccccc12 | > 100 | > 100 | > 100 | > 100 | > 100
